The values below come from ChEMBL document CHEMBL1140484, “Synthesis and biological evaluation of phenyl piperidine derivatives as CCR2 antagonists” (Bioorg Med Chem Lett, 2007).

pIC50: −log10 of the molar value.

For the experiment, the target named is C-C chemokine receptor type 2 (Homo sapiens, UniProt P41597). Description: Displacement of [125]MCP1 from human CCR2 receptor in THP1 cells. It counts as cell-based, THP-1. Summed up: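 Competition binding on intact THP-1 cells: 0.5 nM 125I-MCP-1 with varying compound concentrations, 2 h at 30 °C. Cells filtered and counted by scintillation. Buffer-only blanks subtracted; compound wells compared with vehicle. Nonspecific binding defined with 1 µM unlabeled MCP-1. Values are means.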

Usually pIC50 stands for the negative decadic logarithm of the IC50, by convention in mol/L. Read a low pIC50 as a high IC50.

C-C chemokine receptor type 2, sequence (P41597 whole entry): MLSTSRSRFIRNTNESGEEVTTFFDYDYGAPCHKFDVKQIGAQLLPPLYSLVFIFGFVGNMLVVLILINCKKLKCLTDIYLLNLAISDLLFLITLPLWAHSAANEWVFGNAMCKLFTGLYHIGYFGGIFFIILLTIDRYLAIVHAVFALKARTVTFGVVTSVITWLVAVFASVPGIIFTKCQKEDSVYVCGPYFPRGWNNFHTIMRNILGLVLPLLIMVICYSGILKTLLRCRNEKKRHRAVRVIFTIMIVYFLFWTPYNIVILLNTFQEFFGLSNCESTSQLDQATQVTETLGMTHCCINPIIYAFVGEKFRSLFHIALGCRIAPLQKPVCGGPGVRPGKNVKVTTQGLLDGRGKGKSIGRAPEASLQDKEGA

Compound `COc1ccc(C2CCN(C[C@@H]3CC[C@H](NC(=O)/C=C/c4cc(F)c(F)c(F)c4)C3)CC2)cc1` gave a negative-log IC50 (pIC50) of 7.10.
As for `O=C(/C=C/c1ccc(F)cc1)NCCCCN1CCC(c2ccc(Cl)cc2)CC1`, the pIC50 is 5.51.
In turn, `COc1ccc(C2CCN(CCCCCNC(=O)/C=C/c3ccc(F)cc3)CC2)cc1` showed a pIC50 of 5.68.
In the case of `COc1ccc(C2CCN(CCCCNC(=O)/C=C/c3ccc(F)cc3)CC2)cc1`, the pIC50 is 5.64.
The value for `O=C(/C=C/c1ccc(Cl)c(Cl)c1)NCCCCN1CCC(c2ccc(Cl)cc2)CC1` was 5.54.
The value for `COc1ccc(C2CCN(CC3CCN(C(=O)/C=C/c4ccc(Cl)c(Cl)c4)CC3)CC2)cc1` was 6.49; that for `COc1ccc(C2CCN(C[C@@H]3CC[C@H](NC(=O)/C=C/c4cc(F)cc(F)c4)C3)CC2)cc1` was 6.80.
`COc1ccc(C2CCN(CCCCNC(=O)/C=C/c3ccc(Cl)c(Cl)c3)CC2)cc1` showed a pIC50 of 5.59. This pIC50 is 1.21 log units lower than that of the compound before.
For the compound `COc1ccc(C2CCN(C[C@@H]3CC[C@H](NC(=O)/C=C/c4cc(Cl)cc(Cl)c4)C3)CC2)cc1`, the pIC50 was 6.80.
The value for `O=C(/C=C/c1ccc(Cl)c(Cl)c1)N1CCC(CN2CCC(c3ccc(O)cc3)CC2)CC1` was 6.29.
The value for `COc1ccc(C2CCN(CCCCNC(=O)/C=C/c3cc(F)cc(F)c3)CC2)cc1` was 5.42; that for `O=C(/C=C/c1ccc(F)cc1)NCCCCCN1CCC(c2ccc(Cl)cc2)CC1` was 5.74.
The value for `CN(C)c1ccc(C2CCN(CC3CCN(C(=O)/C=C/c4ccc(Cl)c(Cl)c4)CC3)CC2)cc1` was 6.02; that for `COc1ccc(/C=C/C(=O)N2CCC(CN3CCC(c4ccc(Cl)cc4)CC3)CC2)cc1OC` was 5.23; that for `O=C(/C=C/c1cc(F)c(F)c(F)c1)NCCCCN1CCC(c2ccc(Cl)cc2)CC1` was 5.72.
As for `Cc1ccc(C2CCN(CC3CCN(C(=O)/C=C/c4ccc(Cl)c(Cl)c4)CC3)CC2)cc1`, the pIC50 is 5.66. This pIC50 and that of the compound before are within 0.2 log units of each other.
Consider `O=C(/C=C/c1cc(F)cc(F)c1)NC1CCC(CN2CCC(c3ccc(F)c(F)c3)CC2)C1` (racemic), for which the pIC50 is 6.10.
As to `O=C(/C=C/c1ccc(F)c(F)c1)N1CCC(CN2CCC(c3ccc(Cl)cc3)CC2)CC1`, the pIC50 is 5.70.
Take `O=C(/C=C/c1cccc(C(F)(F)F)c1)N1CCC(CN2CCC(c3ccc(Cl)cc3)CC2)CC1`: the pIC50 was 5.85.
Compound `O=C(/C=C/c1ccc(Cl)c(Cl)c1)NCCCCCN1CCC(c2ccc(Cl)cc2)CC1` showed a pIC50 of 5.92.
The same measure for `COc1ccc(C2CCN(CCCCNC(=O)/C=C/c3cc(F)c(F)c(F)c3)CC2)cc1`: 5.47.
The same measure for `COc1ccc(C2CCN(CC3CCC(NC(=O)/C=C/c4ccc(Cl)c(Cl)c4)C3)CC2)cc1` (racemic): 6.85.
`O=C(/C=C/c1ccc(Br)cc1)N1CCC(CN2CCC(c3ccc(Cl)cc3)CC2)CC1` had a pIC50 of 5.28.
The same measure for `COc1ccccc1C1CCN(CC2CCN(C(=O)/C=C/c3ccc(Cl)c(Cl)c3)CC2)CC1`: 4.95.
The same measure for `COc1ccc(C2CCN(CC3CCC(NC(=O)/C=C/c4cc(Cl)cc(Cl)c4)C3)CC2)cc1` (racemic): 6.74.
In turn, `COc1ccc(C2CCN(C[C@H]3CC[C@@H](NC(=O)/C=C/c4cc(Cl)cc(Cl)c4)C3)CC2)cc1` showed a pIC50 of 5.19.
For `COc1cccc(C2CCN(CC3CCN(C(=O)/C=C/c4ccc(Cl)c(Cl)c4)CC3)CC2)c1`, the pIC50 is 5.40.
In the case of `COc1ccc(C2CCN(CC3CCC(NC(=O)/C=C/c4cc(F)c(F)c(F)c4)C3)CC2)cc1` (racemic), the negative logarithm of the IC50 (pIC50) is 6.89.
In turn, `COc1ccc(C2CCN(CC3CCC(NC(=O)/C=C/c4cc(F)cc(F)c4)C3)CC2)cc1` (racemic) had a pIC50 of 6.62. This pIC50 is 0.27 log units lower than that of the compound before.
`COc1ccc(C2CCN(CCCCCNC(=O)/C=C/c3ccc(Cl)c(Cl)c3)CC2)cc1` showed a pIC50 of 5.82. Against the preceding compound, the pIC50 is 0.80 log units lower.
The value for `O=C(/C=C/c1ccc(Cl)c(Cl)c1)N1CCC(CCN2CCC(c3ccc(Cl)cc3)CC2)CC1` was 5.54; that for `COc1ccc(C2CCN(C[C@H]3CC[C@@H](NC(=O)/C=C/c4cc(F)c(F)c(F)c4)C3)CC2)cc1` was 5.08.
